From the EternaBench riboswitch data come the findings set out here.

This series concerns MS2 coat protein. Description: apparent Kd, MS2 coat protein; higher = weaker binding; RNA-MaP array. The method, boiled down:
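Designed RNAs were transcribed on an Illumina sequencing chip from sequenced DNA templates. They were incubated at room temperature with fluorescently labeled MS2 coat protein at 1.5 nM to 3 μM, for 0.8–1.5 h at the lowest to 10–20 min at the highest concentrations, in Tris-HCl pH 7.5 buffer with KCl, MgCl2, BSA, DTT, tRNA and Tween20, with or without input ligand. Apparent Kd is the median of per-cluster binding-curve fits. Designs measured on fewer than 10 clusters were excluded.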

Setting [1] is: designed as: OFF switch for flavin mononucleotide, no ligand.
The mark [2] stands for this setting: ligand present: flavin mononucleotide, designed as: OFF switch for flavin mononucleotide.
Setting [3] is: designed as: OFF switch for tryptophan, no ligand.
[4] abbreviates: ligand present: tryptophan, designed as: OFF switch for tryptophan.
Setting [5] is: designed as: ON switch for tryptophan, no ligand.
Setting [6] is: ligand present: tryptophan, designed as: ON switch for tryptophan.
Setting [7] is: designed as: ON switch for flavin mononucleotide, no ligand.
[8] abbreviates: ligand present: flavin mononucleotide, designed as: ON switch for flavin mononucleotide.
The mark [9] stands for this setting: designed as: ON switch for theophylline, no ligand.
[10] abbreviates: ligand present: theophylline, designed as: ON switch for theophylline.

A word on the apparent Kd: it is a dissociation constant that holds for the conditions of the assay.

With “AACCUACAUGAGGAUCACCCAUGUGAGGAUAUUGCGGUUCUUAGCAUGAGAACCAUACCAAGAAGGCACAGGGC”, the “apparent Kd” value was found to be 7.53 nM under setting [1] and 23.2 nM under setting [2].

With “GUGAAACAUGAGGAUCACCCAUGUCAGGAUAUACUAAUGUCCGCUCGAUUGGACCUGUGUAGAAGGGACUGUGA”, the “apparent Kd” value was found to be 12.7 nM under setting [1] and 17.6 nM under setting [2].

Consider “UACUGUCUAACGGCCGCCACUCAGUCUCGGUUGAUUAUCUUAAGUGACAUGAGGAUCACCCAUGUGAGGACCGGGUUGUGCAUAA”, for which the “apparent Kd” value came out at 76 nM under setting [3] and 136 nM under setting [4].

For the sequence “CCGAACAUGAGGAUCACCCAUGUAUCCGAGCGAGGACCGGUACGGCCGCCACUCGAACUGCACCGGAAAAGGGAAACACCGAUCC”, the “apparent Kd” value runs as follows: under setting [5], 56.2 nM; under setting [6], 61.8 nM.

As for “UUUCUGUUACAGAAGGGAAGGAAACAUGAGGAUCACCCAUGUCCACGCCGUUUACAUUCGGCCGUUCAGGAUAUGUCAUAUUGA”, the “apparent Kd” value under setting [7] turned out to be 23.1 nM and the “apparent Kd” value under setting [8] was determined as 17 nM.

As to “CCUUUACAUGAGGAUCACCCAUGUGAAAUGGAUUGCGUAAAUAGAAGGCAUCAGAUCGUACAUGAUGAGGAUAUAUUAUCGAGU”, the “apparent Kd” value reads like this: under setting [7], 15.3 nM; under setting [8], 7.44 nM.

As for “ACAUGAGGAUCACCCAUGUGCCUCGAUAGGUAACUGAGACCCAGAAGGCCAGCGCGUUGCGCCUUGGAGGAUAUGGCAAACAAG”, the “apparent Kd” value came out at 34.5 nM under setting [7] and 19.7 nM under setting [8].

In the case of “ACCGGAAAAGGAUAUCGAAUUAGCAACAUGAGGAUCACCCAUGUCUGUCGCUCGUGUAUUCGAGAAGGUUUCGCCC”, the “apparent Kd” value runs as follows: under setting [1], 4.96 nM; under setting [2], 5.34 nM.

Consider “CUCUCGGCAGGAUAUCGGCAGAUAAACAUGAGGAUCACCCAUGUGUUCUUAAAAUUCCGUCGAGAAGGGCCGCGAU”, for which the “apparent Kd” value reads like this: under setting [1], 4.68 nM; under setting [2], 5.16 nM.

As for “UAAAUCGAAGGAUAUACAUGUACAAGUAUCCGUCAAAGAGCACAUGAGGAUCACCCAUGUAGAAGGUCGACUAA”, the “apparent Kd” value is 19.2 nM under setting [1] and 57.6 nM under setting [2].

Regarding “UCCACACAUGAGGAUCACCCAUGUUGACAUUAUUGAGGAUAUCGGAGUGAAGGUUCGGUUCGAGAAGGCAACCAGA”, the “apparent Kd” value is, setting by setting: under setting [7], 19.8 nM; under setting [8], 14.8 nM.

As for “ACGUAGGGCUAGAAGGCUCUAACAAGGUGCCCAUAAAAUAACAUGAGGAUCACCCAUGUUAGUAGAGAGGAUAUAGACUCAUGU”, the “apparent Kd” value turned out to be 18.4 nM under setting [1] and 19.3 nM under setting [2].

For “UGCAAAUGAUGAGAUACCAGUUCAGUUAAAUACAUGAGGAUCACCCAUGUCAGGGAACUCAACCCUUGGCAGCUCGAUGCACUCA”, the “apparent Kd” value reads like this: under setting [9], 56.2 nM; under setting [10], 14.9 nM.

As for “UAAUCGUAGGCGGCCGCCACUUUUUGGUAGUGUCCAUUGUACACUCACAUGAGGAUCACCCAUGUAAGGACCGGGCCCGCAUCAG”, the “apparent Kd” value was 17 nM under setting [3] and 16.7 nM under setting [4].

For “UAACUGGACCAGAAGGGAGCGCGUCGCGCAUCAACAUACAUGAGGAUCACCCAUGUUCGAGAGUCUCAGGAUAUGGCCGGUAUA”, the “apparent Kd” value worked out at 9.92 nM under setting [7] and 7.91 nM under setting [8].

Take “AAAUGUGUAUAGGAUAUCUUGACCCACGCAUUCAGAGAAGGAUACACAUGAGGAUCACCCAUGUUGAGACGGAA”: the “apparent Kd” value worked out at 15.5 nM under setting [1] and 43.9 nM under setting [2].

Take “ACGAAUCCCGUUCCGUGAGGACAUGAGGAUCACCCAUGUUGCAGAAGGGCCGAGCGGAUGGCGAGGCAGGAUAUGCCACAGAUC”: the “apparent Kd” value stood at 27.6 nM under setting [1] and 105 nM under setting [2].

Regarding “AUAUAGGUAGGAUAUACAAUGAAUGGGCACCGUAAAACCAUACAUGAGGAUCACCCAUGUAGAAGGACCGGAAG”, the “apparent Kd” value runs as follows: under setting [1], 7.86 nM; under setting [2], 12.5 nM.

For the sequence “CUGUUUACAUGAGCCCGUCAUAUAUACGAUACCAGUUAAAGAUGAAACCCUUGGCAGCGUAGGACAUGAGGAUCACCCAUGUGCC”, the “apparent Kd” value came to 18.6 nM (designed as: OFF switch for theophylline, no ligand) and 33.1 nM (ligand present: theophylline, designed as: OFF switch for theophylline).

Turning to “AAUCUGAUUGCGGCCGCCACUAAUUUUCCAUGAGUAUUGCAAUUACAUGAGGAUCACCCAUGUCAUAGGACCGGGCAUGACAUCU”, the “apparent Kd” value reads like this: under setting [5], 303 nM; under setting [6], 240 nM.

As for “CGAUAUGAGGUCGAUACCAGCAGCUUCAAGCACAUGAGGAUCACCCAUGUCCAUUUUACUUGCCCUUGGCAGCGACUUUGGAAAC”, the “apparent Kd” value amounted to 39.4 nM under setting [9] and 13.8 nM under setting [10].

For the sequence “CCGAAUCAAACUGAUAGUCUACAUGAGGAUCACCCAUGUGAAAAGGAUAUCUUUUGAACUGACGAAGAGAAGGUUUUAGAGGGU”, the “apparent Kd” value under setting [1] amounted to 7.77 nM and the “apparent Kd” value under setting [2] is 8 nM.

On to “GGUCCCAUGCGACAGGAUAUUGGAUGCAGCACAUGAGGAUCACCCAUGUAUACAGUUAUGGAUAACAAGAAGGGUCGCUUUGCAUA”, for which the “apparent Kd” value is, setting by setting: under setting [7], 45.3 nM; under setting [8], 15.2 nM.

For “UCAGAAAGAUAGGACCUACAUGAGGAUCACCCAUGUUGCUGUAGAAGGUGCCGUGCCAUCGUGAGCAAGGAUAUACCGAUAUGG”, the “apparent Kd” value is, setting by setting: under setting [1], 22.6 nM; under setting [2], 15.8 nM.
